Results from ChEMBL document CHEMBL2429791, “Preparation of asymmetric urea derivatives that target prostate-specific membrane antigen for SPECT imaging” (J Med Chem, 2013).

Experiments:
Type in all cases: ADME, organism-based
Blood [1] = assay: Biodistribution in blood of C.B.-17/Icr +/+ Jcl mouse xenografted with human LNCAP and PC3 cells at 25.9 MBq, iv after 2 mins; conditions: in vivo
Procedure, shortened: (§1)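 ¹²⁵I-labelled tracer given iv by tail vein to mice (22–24 g) bearing LNCaP (left shoulder) and PC-3 (right shoulder) xenografts of about 5–10 mm, grown from 1–5 × 10⁶ cells in 1:1 Matrigel. n=4 per time point; decapitated at 2 min, 30 min, 1, 3, 6 h. Tissues weighed and counted; uptake as %ID/g, mean ± SD.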

[2] = Ratio of drug level in human PC3 cells xenografted in C.B.-17/Icr +/+ Jcl mouse to blood of C.B.-17/Icr +/+ Jcl mouse xenografted with human LNCAP and PC3 cells at 25.9 MBq, iv after 3 hrs; conditions: PC3 tumour xenograft relative to blood
Procedure, shortened: (§2)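 Mice (22–24 g) carried PC-3 (right shoulder) and LNCaP (left shoulder) tumors, raised by injecting 1–5 × 10⁶ cells in 1:1 PBS/Matrigel and used at about 5–10 mm diameter. [¹²⁵I]-tracer was given via the tail vein, n=4 per time point, and mice were decapitated at 2 min, 30 min, 1, 3 or 6 h. Tissues were weighed and γ-counted as %ID/g. Tumor/blood and tumor/muscle ratios were taken from %ID/g, mean ± SD.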

Stomach [3] = assay: Biodistribution in stomach of C.B.-17/Icr +/+ Jcl mouse xenografted with human LNCAP and PC3 cells at 25.9 MBq, iv after 6 hrs; conditions: in vivo
Procedure, shortened: (§3)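 Radioiodinated (¹²⁵I) tracer given by tail-vein injection to mice bearing LNCaP (left shoulder) and PC-3 (right shoulder) xenografts, 22–24 g, grown to about 5–10 mm. Groups of n=4 were decapitated at 2 min, 30 min, 1 h, 3 h or 6 h. Tissues were weighed and counted, and uptake was expressed as %ID/g (mean ± SD).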

Blood [4] = assay: Biodistribution in blood of C.B.-17/Icr +/+ Jcl mouse xenografted with human LNCAP and PC3 cells at 25.9 MBq, iv after 1 hr; conditions: in vivo; procedure, shortened: as §1
[5] = Ratio of drug level in human PC3 cells xenografted in C.B.-17/Icr +/+ Jcl mouse to blood of C.B.-17/Icr +/+ Jcl mouse xenografted with human LNCAP and PC3 cells at 25.9 MBq, iv after 1 hr; conditions: PC3 tumour xenograft relative to blood; procedure, shortened: as §2
Stomach [6] = assay: Biodistribution in stomach of C.B.-17/Icr +/+ Jcl mouse xenografted with human LNCAP and PC3 cells at 25.9 MBq, iv after 30 mins; conditions: in vivo, 0.5 h; procedure, shortened: as §3
[7] = Ratio of drug level in human PC3 cells xenografted in C.B.-17/Icr +/+ Jcl mouse to blood of C.B.-17/Icr +/+ Jcl mouse xenografted with human LNCAP and PC3 cells at 25.9 MBq, iv after 2 mins; conditions: PC3 tumour xenograft relative to blood; procedure, shortened: as §2
Heart [8] = assay: Biodistribution in heart of C.B.-17/Icr +/+ Jcl mouse xenografted with human LNCAP and PC3 cells at 25.9 MBq, iv after 3 hrs; conditions: in vivo; procedure, shortened: as §1
Blood [9] = assay: Biodistribution in blood of C.B.-17/Icr +/+ Jcl mouse xenografted with human LNCAP and PC3 cells at 25.9 MBq, iv after 30 mins; conditions: in vivo, 0.5 h; procedure, shortened: as §1
Thyroid gland [10] = assay: Biodistribution in thyroid of C.B.-17/Icr +/+ Jcl mouse xenografted with human LNCAP and PC3 cells at 25.9 MBq, iv after 30 mins; conditions: in vivo, 0.5 h; procedure, shortened: as §3
Nucleic Acid [11] = assay: Ratio of drug level in human PC3 cells xenografted in C.B.-17/Icr +/+ Jcl mouse to muscle of C.B.-17/Icr +/+ Jcl mouse xenografted with human LNCAP and PC3 cells at 25.9 MBq, iv after 1 hr; conditions: in vivo; procedure, shortened: as §2
Nucleic Acid [12] = assay: Ratio of drug level in human PC3 cells xenografted in C.B.-17/Icr +/+ Jcl mouse to muscle of C.B.-17/Icr +/+ Jcl mouse xenografted with human LNCAP and PC3 cells at 25.9 MBq, iv after 2 mins; conditions: in vivo; procedure, shortened: as §2
Kidney [13] = assay: Biodistribution in kidney of C.B.-17/Icr […] Jcl mouse xenografted with human LNCAP and PC3 cells at 25.9 MBq, iv after 2 mins; conditions: in vivo; procedure, shortened: as §1
Stomach [14] = assay: Biodistribution in stomach of C.B.-17/Icr +/+ Jcl mouse xenografted with human LNCAP and PC3 cells at 25.9 MBq, iv after 1 hr; conditions: in vivo; procedure, shortened: as §3
PC-3 = assay: Biodistribution in PC3 cells in C.B.-17/Icr +/+ Jcl mouse xenografted with human LNCAP and PC3 cells at 25.9 MBq, iv after 3 hrs; conditions: in vivo; procedure, shortened: as §1
Thyroid gland [15] = assay: Biodistribution in thyroid of C.B.-17/Icr +/+ Jcl mouse xenografted with human LNCAP and PC3 cells at 25.9 MBq, iv after 6 hrs; conditions: in vivo; procedure, shortened: as §3
Stomach [16] = assay: Biodistribution in stomach of C.B.-17/Icr +/+ Jcl mouse xenografted with human LNCAP and PC3 cells at 25.9 MBq, iv after 2 mins; conditions: in vivo; procedure, shortened: as §3
[17] = Ratio of drug level in human LNCAP cells xenografted in C.B.-17/Icr +/+ Jcl mouse to blood of C.B.-17/Icr +/+ Jcl mouse xenografted with human LNCAP and PC3 cells at 25.9 MBq, iv after 6 hrs; conditions: LNCAP tumour xenograft relative to blood
Procedure, shortened: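 Tumor-to-blood and tumor-to-muscle ratios were calculated from %ID/g values in ¹²⁵I-tracer biodistribution in LNCaP/PC-3 xenografted mice. Tail-vein dosing, n=4 per time point, sacrifice at 2 min, 30 min, 1, 3 or 6 h.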

[18] = Ratio of drug level in human PC3 cells xenografted in C.B.-17/Icr +/+ Jcl mouse to blood of C.B.-17/Icr +/+ Jcl mouse xenografted with human LNCAP and PC3 cells at 25.9 MBq, iv after 6 hrs; conditions: PC3 tumour xenograft relative to blood; procedure, shortened: as §2
Liver = assay: Biodistribution in liver of C.B.-17/Icr […] Jcl mouse xenografted with human LNCAP and PC3 cells at 25.9 MBq, iv after 3 hrs; conditions: in vivo; procedure, shortened: as §1
Blood [19] = assay: Biodistribution in blood of C.B.-17/Icr +/+ Jcl mouse xenografted with human LNCAP and PC3 cells at 25.9 MBq, iv after 3 hrs; conditions: in vivo; procedure, shortened: as §1
Heart [20] = assay: Biodistribution in heart of C.B.-17/Icr +/+ Jcl mouse xenografted with human LNCAP and PC3 cells at 25.9 MBq, iv after 1 hr; conditions: in vivo; procedure, shortened: as §1
Spleen = assay: Biodistribution in spleen of C.B.-17/Icr +/+ Jcl mouse xenografted with human LNCAP and PC3 cells at 25.9 MBq, iv after 1 hr; conditions: in vivo; procedure, shortened: as §3
Lung = assay: Biodistribution in lung of C.B.-17/Icr +/+ Jcl mouse xenografted with human LNCAP and PC3 cells at 25.9 MBq, iv after 30 mins; conditions: in vivo, 0.5 h; procedure, shortened: as §3
Kidney [21] = assay: Biodistribution in kidney of C.B.-17/Icr +/+ Jcl mouse xenografted with human LNCAP and PC3 cells at 25.9 MBq, iv after 30 mins; conditions: in vivo, 0.5 h; procedure, shortened: as §1
Kidney [22] = assay: Biodistribution in kidney of C.B.-17/Icr […] Jcl mouse xenografted with human LNCAP and PC3 cells at 25.9 MBq, iv after 6 hrs; conditions: in vivo; procedure, shortened: as §1

O=C(O)CC[C@H](NC(=O)N[C@@H](CSC1CC(=O)N(CCCC[C@H](NC(=O)CNC(=O)c2cccc([125I])c2)C(=O)O)C1=O)C(=O)O)C(=O)O (stereo partly specified)
Drug uptake (Blood [1]): 7.4 % ID/g
Kp at 3 h [2]: 0.4
Drug uptake (Stomach [3]): 0.7 %ID
Drug uptake (Blood [4]): 1 % ID/g
Kp at 1 h [5]: 0.7
Drug uptake (Stomach [6]): 2.2 %ID
Kp at 2 min [7]: 0.4
Drug uptake (Heart [8]): 0.7 % ID/g
Drug uptake (Blood [9]): 1.3 % ID/g
Drug uptake (Thyroid gland [10]): 0 %ID
Ratio (Nucleic Acid [11]): 1.6
Ratio (Nucleic Acid [12]): 1.9
Drug uptake (Kidney [13]): 68.1 % ID/g
Drug uptake (Stomach [14]): 1 %ID
Drug uptake (PC-3): 0.3 % ID/g
Drug uptake (Thyroid gland [15]): 0.02 %ID
Drug uptake (Stomach [16]): 0.7 %ID/g
Kp at 6 h [17]: 13.3
Kp at 6 h [18]: 0.4
Drug uptake (Liver): 9 % ID/g
Drug uptake (Blood [19]): 0.7 % ID/g
Drug uptake (Heart [20]): 1.3 % ID/g
Drug uptake (Spleen): 36.5 % ID/g
Drug uptake (Lung): 2.9 % ID/g
Drug uptake (Kidney [21]): 88.8 % ID/g
Drug uptake (Kidney [22]): 97.1 % ID/g
